Only some compounds are listed: those with a hit (about 4.7% of all), similar ones and a draw of the others.
MC4R ag barr: MC4R agonists recruiting beta-arrestin, primary screen, cell-based, luminescence, agonist arm of biased-ligand search. Melanocortin receptor 4 (Homo sapiens), P32245. U2OS MC4R beta-arrestin complementation; percent of melanotan II response, DMSO zero. activation, % at 8.9 µM. actives 0.98% (n = 360,000);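 active = activation above a per-plate cutoff, the mean activation of sample wells on that plate plus 3 SD, cut at about 8% in these data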
MC4R antag cAMP: MC4R antagonists of cAMP signaling, primary screen, cell-based, TR-FRET, antagonist arm of biased-ligand search. Melanocortin receptor 4 (Homo sapiens), P32245. MC4R-expressing cells, MTII-stimulated cAMP, LANCE TR-FRET. inhibition, % at 6.5 µM. actives 0.48% (n = 360,000);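 active = inhibition above its plate's cutoff, the mean of tested wells on that plate plus 3 SD, cut at about 29% in these data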
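Assay system: human MC4R-expressing U2OS cells; reagent: Melanotan II stimulation of cells; dosing: 6.5 µM single dose; timing: compound 30 min, challenge 1 h, detection 1 h; signal: TR-FRET cAMP assay; replicates: one well per compound, no replicates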
AHR activator: AHR activators, primary screen, cell-based, luminescence, luciferase reporter, human | Aryl hydrocarbon receptor (Homo sapiens), P35869 | AHR-responsive luciferase reporter cells | activation, % at 5 µM | actives 2.5% (n = 320,000) | AID 2796, 2010; in the data active = activation above about 47%
HTR2A ag: mouse Htr2a agonists via beta-arrestin recruitment, primary screen, cell-based, luminescence; 5-hydroxytryptamine receptor 2A (Mus musculus), P35363; CHO-K1 mHTR2A beta-arrestin complementation; percent of 30 µM serotonin response; activation, % at 7.6 µM; actives 0.66% (n = 360,000); AID 624169, 2012;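 active = activation above a run cutoff, the mean activation of all tested compounds plus 3 SD, cut at about 14% in these data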
Target sequence (P35363 whole entry, looked up): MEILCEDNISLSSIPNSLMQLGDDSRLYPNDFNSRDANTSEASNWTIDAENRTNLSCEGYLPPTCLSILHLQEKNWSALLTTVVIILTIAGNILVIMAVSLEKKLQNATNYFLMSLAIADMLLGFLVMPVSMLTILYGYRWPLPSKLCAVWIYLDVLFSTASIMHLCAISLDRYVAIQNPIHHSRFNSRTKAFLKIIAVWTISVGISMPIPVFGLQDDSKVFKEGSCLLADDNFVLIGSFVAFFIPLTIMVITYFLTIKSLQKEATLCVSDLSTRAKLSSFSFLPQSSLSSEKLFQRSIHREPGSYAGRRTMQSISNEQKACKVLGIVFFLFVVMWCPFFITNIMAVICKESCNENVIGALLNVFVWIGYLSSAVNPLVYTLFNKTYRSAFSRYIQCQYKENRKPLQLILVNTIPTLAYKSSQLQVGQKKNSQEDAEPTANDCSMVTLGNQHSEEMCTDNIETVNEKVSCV
FXN GAA850 act: FXN promoter activators, primary screen, cell-based, luciferase luminescence, HEK293 lucGAA850; activation, % at 6 µM; actives 0.56% (n = 360,000); AID 540364, 2011; HEK293 lucGAA850 FXN promoter luciferase reporter, 24 h; percent of 10 µM SAHA response;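 active = activation above the average of all compounds screened plus 3 SD, cutoff fixed separately per campaign, cut at about 7.5% in these data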
AHR act confirm: AHR activators, confirmation, cell-based, luminescence, luciferase reporter, human; shares compounds with AHR activator; activation, % at 9 µM; AID 2845, 2010; actives 87% (n = 2,300); human cells, AHR-responsive luciferase reporter; in the data active = activation above about 49%;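 also: HepG2 hepatoma cells carrying a DRE-driven firefly luciferase reporter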
PXR counter: human PXR activators, counter-screen for AHR activator project, cell-based, luciferase luminescence. shares compounds with AHR activator. cell-based PXR reporter. activation, % at 11.6 µM. actives 88% (n = 2,300). AID 434939, 2010; in the data active = activation above about 11%;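 also: human hepatoma DPX-2 cells expressing full-length human PXR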
Large screens that a line does not name were inactive (follow-up assays come after a bar, where shown).

NC(=O)c1ncn([C@@H]2O[C@H](CNC(=O)[C@H](N)CSCc3ccccc3)[C@@H](O)[C@H]2O)n1	none (no result: AHR activator)
Cc1c(Cl)cccc1NC(=O)c1ccccc1-c1ccccc1C(=O)O	none
O=[N+]([O-])c1cccc(/C([O-])=C(/C(=S)Nc2ccccc2)[n+]2ccccc2)c1	AHR activator 83 | AHR act confirm inactive | PXR counter 159
Cc1cccc(N/C(N)=N/c2nc(C)cc(C)n2)c1	AHR activator 81 | AHR act confirm 50 | PXR counter 12
CCCNC(=O)C1(C)CCCN(Cc2ccc(-n3ccnc3)cc2)C1 (stereo not given)	none (no result: AHR activator)
O=C(Nc1cc(S(=O)(=O)N2CCOCC2)ccc1N1CCCC1)c1ccc2c(c1)S(=O)(=O)c1ccccc1C2=O	none
c1ccc(-c2csc3nnc(SCc4ccc5c(c4)OCO5)n23)cc1	AHR activator 84 | AHR act confirm 48 | PXR counter 130
O=C(NCCCn1ccnc1)c1ccc(Cl)cc1	none
O=C(Nc1ccccc1)c1cc([N+](=O)[O-])ccc1NCc1cccnc1	AHR activator 83 | AHR act confirm 104 | PXR counter 41
O=C(Nc1ccc2c(c1)OCO2)c1cc(-c2ccncc2)nc2ccccc12	AHR activator 94 | AHR act confirm 95 | PXR counter 35
COc1cc2c(cc1NC(=O)c1cc(-c3ccncc3)nc3ccccc13)oc1ccccc12	AHR activator 83 | AHR act confirm 71 | PXR counter 13
COCCn1c(SCC(=O)NCCc2ccccc2)nc2c([nH]c3ccccc32)c1=O	AHR activator 120 | AHR act confirm 72 | PXR counter 205
CC(=O)c1c(C)nc(-c2ccc(Cl)cc2)nc1NC(=O)C(C)C	AHR activator 116 | AHR act confirm 137 | PXR counter 46
Clc1ccc2nc(-c3ccc(Cl)nc3)[nH]c2c1	AHR activator 87 | AHR act confirm 138 | PXR counter inactive
Cc1ccc(C2=CC(=O)C[C@H](c3ccc(F)cc3)C2)cc1	none
CCOc1cc2c(cc1/C=C/c1noc(C)c1[N+](=O)[O-])OC(C)C2 (stereo not given)	none
CCCc1cc(=O)oc2cc(OCC(=O)NCc3cccs3)ccc12	AHR activator 87 | AHR act confirm inactive | PXR counter 44
CCN(CC)c1ccc(/C=C2\NC(=O)NC2=O)cc1	AHR activator 88 | AHR act confirm 56 | PXR counter 11
Cc1cc(-c2n[nH]c(=S)n2/N=C/c2sccc2C)n[nH]1	AHR activator 112 | AHR act confirm 91 | PXR counter 25
CC(=O)Nc1nc(-c2ccccc2)nc(C)c1C(C)=O	AHR activator 80 | AHR act confirm 105 | PXR counter 24
COc1ccc(F)cc1C1=CC(=O)C[C@H](c2ccc3c(c2)OCO3)C1	AHR activator 86 | AHR act confirm 73 | PXR counter 112
O=C(NC(=S)NCCc1ccccc1)c1cccc(Cl)c1	AHR activator 124 | AHR act confirm 139 | PXR counter 19
Cc1n[nH]c(C)c1N=Nc1ccc(Br)cc1	AHR activator 132 | AHR act confirm 123 | PXR counter 20
COc1ccccc1NS(=O)(=O)c1ccc(C)c(NS(=O)(=O)c2cc(C(=O)O)cc(C)c2C)c1	none
COc1ccc(CC(=O)NCc2cccc(Cl)c2)cc1S(=O)(=O)N1CCOCC1	none (no result: AHR activator)
C=CCNC(=O)c1ccsc1N	none (no result: MC4R ag barr, MC4R antag cAMP, AHR activator, FXN GAA850 act)
O=C(CN1C(=O)NC2(CCCC2)C1=O)OCCOc1ccc(Br)cc1	none
CCn1cc(C(=O)N[C@@H](CCSC)C(=O)NCCN2CCOCC2)c(=O)c2cc3c(cc21)OCO3	none
CCOC(=O)CCc1cnccc1-c1cccc(OC)c1O	none
Cc1nc(N2CCN(c3ccccc3)CC2)nc2c1C(=O)CC(C)C2 (stereo not given)	AHR activator 92 | AHR act confirm 62 | PXR counter 13
CC(=O)Nc1ccccc1NC(=O)c1ccc2c(c1)OCO2	none (no result: AHR activator)
CC(C)(C)N(Cc1ccccc1)C(=O)COC(=O)CSc1ccc([N+](=O)[O-])cc1	none
CCc1nc2ccc(C(=O)N(C)C(C)C)cn2c1N(CCC(C)C)CCN(C)C	none (no result: AHR activator)
CC1=CC(=O)C2(C)C(C)=C(C)C12C (stereo not given)	none (no result: AHR activator)
NNC(=O)c1cc(-c2ccc(O)cc2)nc2ccc(Br)cc12	AHR activator 81 | AHR act confirm inactive | PXR counter inactive
Cc1ccc(C)c(N2CCN(C(=O)CCc3nc(-c4ccccc4Cl)no3)CC2)c1	none (no result: AHR activator)
O=C(C[C@H]1CC[C@H]2[C@@H](COC[C@@H](O)CN2S(=O)(=O)c2ccccc2)O1)N[C@@H]1CCN(Cc2ccccc2)C1	none (no result: MC4R ag barr, MC4R antag cAMP, AHR activator, FXN GAA850 act)
O/N=C/c1cc(Cl)ccc1OCc1ccccc1Cl	AHR activator 106 | AHR act confirm 103 | PXR counter 15
NS(=O)(=O)c1ccc(CCNc2ccn3nc(-c4ccccc4)cc3n2)cc1	none (no result: AHR activator)
CCCCCCn1c(=O)n2n(c1=O)[C@@H]1CN(S(=O)(=O)c3ccc(C)cc3)C[C@]1(O)[C@@H](OC(=O)Nc1c(C)noc1C)C2	none (no result: AHR activator)
CC(=O)c1ccc(S(=O)(=O)N2CCN(c3ccnc4cc(Cl)ccc34)CC2)cc1	none (no result: AHR activator)
Cc1ccc2ncccc2c1NC(=S)NC(=O)c1ccccc1	AHR activator 86 | AHR act confirm 126 | PXR counter 37
C=CCn1c(SCC(=O)N2CCOCC2)nc2c([nH]c3ccccc32)c1=O	AHR activator 88 | AHR act confirm 92 | PXR counter 77
CCCc1c(-c2ccc(Cl)cc2)ncn1CCc1ccccc1OC	none (no result: MC4R ag barr, MC4R antag cAMP, AHR activator, FXN GAA850 act)
CCOc1ccc(/C=N/NC(=O)c2ccccc2O)cc1CN1CC2CC(C1)c1cccc(=O)n1C2 (stereo not given)	none
CCN1CCc2nc3ccccc3c(C(=O)Nc3ccc(F)cc3)c2C1	AHR activator 94 | AHR act confirm 63 | PXR counter 26
O=C1N/C(=N\c2ccccn2)SC1Cc1ccccc1Cl (stereo not given)	AHR activator 80 | AHR act confirm 89 | PXR counter 34
Cc1ccc(C(=O)N=c2sccn2C)cc1S(=O)(=O)N1CCOCC1	none

Compound activity deposited in PubChem BioAssay by The Scripps Research Institute Molecular Screening Center.
